Our source for the IC50, Activity and AC50 values is ChEMBL document CHEMBL1155236, “Identification of biphenyl-based hybrid molecules able to decrease the intracellular level of Bcl-2 protein in Bcl-2 overexpressing leukemia cells” (J Med Chem, 2009).

The subject of experiment [1] is K562. Description: Antiproliferative activity against human K562 cells after 48 hrs by trypan blue method. The class given is functional, cell-based. To be noted: K562, 48 h. The gist of the method:
(§1)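 Growth inhibition read by counting cells with an automatic cell counter after 48 h of compound exposure. IC50 is the concentration inhibiting 50% of cell growth.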

Experiment [2] concerns HL-60. The experiment is described as follows: Antiproliferative activity against human HL60 cells after 48 hrs by trypan blue method. Format: functional, cell-based. The note with it: HL-60, 48 h. The gist of the method: as §1
Experiment [3] has as its system K562. Description: Induction of apoptosis in human K562 cells assessed as decrease in Bcl-2 expression at 30 uM after 24 hrs by flow cytometry. The arrangement: scale not given: the % may be the effect or the level left. Format: functional. The gist of the method:
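K562 cells cultured 24 h with compound at 30 μM or without (control). Intracellular Bcl-2 read by flow cytometry after staining with FITC-conjugated anti-Bcl-2 monoclonal antibody. Treated histograms compared with control histograms.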
A general note: Flow cytometry measures light scatter and fluorescence of single cells or particles in a stream.

Experiment [4] is described as follows: Cytotoxicity against human lymphocytes after 48 hrs by trypan blue method. The class given is cell-based. The note with it: Lymphocyte. In a few lines:
as §1

The test system of experiment [5] is K562. Description: Cell cycle arrest in human K562 cells by accumulation at G2/M phase at 30 uM after 72 hrs using propidium iodide staining by FACS. The class given is functional. The gist of the method: (§2)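 K562 cells treated for 24, 48 or 72 h. Cells stained with propidium iodide and cell-cycle phase distribution analysed by flow cytometry against untreated cells. The sub-G0–G1 peak was taken as apoptotic.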

Experiment [6] deals with K562. Description: Cell cycle arrest in human K562 cells by accumulation at sub-G1 (apoptotic) phase at 30 uM after 48 hrs using propidium iodide staining by FACS. The class given is functional. In a few lines: as §2
In experiment [7] the test system is K562. Description: Cell cycle arrest in human K562 cells by accumulation at S phase at 30 uM after 24 hrs using propidium iodide staining by FACS. The class given is functional. The gist of the method: as §2
Experiment [8] relates to K562. The experiment is described as follows: Cell cycle arrest in human K562 cells by accumulation at G2/M phase at 30 uM after 24 hrs using propidium iodide staining by FACS. Format: functional. In a few lines:
as §2

Experiment [9] has as its system K562. The experiment is described as follows: Cell cycle arrest in human K562 cells by accumulation at sub-G1 (apoptotic) phase at 30 uM after 24 hrs using propidium iodide staining by FACS. Format: functional. The gist of the method: as §2
Experiment [10] has as its system K562. Description: Cell cycle arrest in human K562 cells by accumulation at G1 phase at 30 uM after 48 hrs using propidium iodide staining by FACS. Format: functional. The gist of the method:
as §2

Experiment [11] concerns K562. The experiment is described as follows: Cell cycle arrest in human K562 cells by accumulation at G1 phase at 30 uM after 72 hrs using propidium iodide staining by FACS. The class given is functional. The gist of the method:
as §2

Experiment [12] has as its system HL-60. Description: Induction of apoptosis in human HL60 cells assessed as morphological changes after 48 hrs by annexin V assay. Format: functional, cell-based. To be noted: HL-60, 48 h. In a few lines:
(§3)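 HL60 or K562 cells treated for 48 h. Apoptosis scored by morphological assay and annexin V test. AC50 is the concentration inducing apoptosis in 50% of cells.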

Experiment [13] deals with K562. The experiment is described as follows: Cell cycle arrest in human K562 cells by accumulation at G2/M phase at 30 uM after 48 hrs using propidium iodide staining by FACS. Format: functional. The gist of the method:
as §2

In experiment [14] the test system is K562. Description: Induction of apoptosis in human K562 cells assessed as morphological changes after 48 hrs by annexin V assay. The class given is functional, cell-based. The note with it: K562, 48 h. The gist of the method:
as §3

Experiment [15] concerns K562. The experiment is described as follows: Cell cycle arrest in human K562 cells by accumulation at S phase at 30 uM after 48 hrs using propidium iodide staining by FACS. The class given is functional. The gist of the method:
as §2

In experiment [16] the test system is K562. The experiment is described as follows: Cell cycle arrest in human K562 cells by accumulation at S phase at 30 uM after 72 hrs using propidium iodide staining by FACS. The class given is functional. In a few lines:
as §2

For experiment [17], the system named is K562. The experiment is described as follows: Cell cycle arrest in human K562 cells by accumulation at G1 phase at 30 uM after 24 hrs using propidium iodide staining by FACS. The class given is functional. In a few lines:
as §2

For experiment [18], the system named is K562. The experiment is described as follows: Cell cycle arrest in human K562 cells by accumulation at sub-G1 (apoptotic) phase at 30 uM after 72 hrs using propidium iodide staining by FACS. Format: functional. The gist of the method: as §2
For experiment [19], the system named is HL-60. Description: Induction of apoptosis in human HL60 cells assessed as induction of cell differentiation marker CD61 expression at 10 uM after 120 hrs by flow cytometry. The class given is functional, cell-based. In a few lines: (§4)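 HL60 or K562 cells exposed to 10 μM compound or no compound (control) for 120 h (5 days). Surface CD11c and CD61 read by flow cytometry with PE- or FITC-conjugated monoclonal antibodies. Treated cells compared with untreated cells.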

Experiment [20] relates to HL-60. The experiment is described as follows: Induction of apoptosis in human HL60 cells assessed as induction of cell differentiation marker CD11c expression at 10 uM after 120 hrs by flow cytometry. The class given is functional, cell-based. In a few lines: as §4
In experiment [21] the test system is K562. Description: Induction of apoptosis in human K562 cells assessed as induction of cell differentiation marker CD11c expression at 10 uM after 120 hrs by flow cytometry. The class given is functional, cell-based. The gist of the method: as §4
In experiment [22] the test system is K562. Description: Induction of apoptosis in human K562 cells assessed as induction of cell differentiation marker CD61 expression at 10 uM after 120 hrs by flow cytometry. The class given is functional, cell-based. The gist of the method: as §4

Each structure is given as a SMILES string. Active and inactive are the calls of the source. No cut-off for these calls is given here. A value given as a limit tells only on which side of the number the result lay.

By IC50 is commonly meant the midpoint of a concentration-inhibition curve. With `CC1(C)OC(=O)C2(C(=O)O1)[C@@H](c1ccc(O)cc1)CC(=O)C[C@H]2c1ccc(O)cc1`, the IC50 with K562 [1] was more than 100 µM; with HL-60 [2], 87 µM.
Broadly, the AC50 is the concentration giving half of the maximal activity seen. Take `CC1(C)OC(=O)C2(C(=O)O1)[C@@H](c1ccc(-c3ccc(O)cc3)cc1)CC(=O)C[C@H]2c1ccccc1`: the Activity in the experiment on K562 [3] was 31.2%; in the experiment with K562 [5] it was 9%; in the experiment with K562 [6], 46%; with K562 [7], 43%; with K562 [8] it was 11%; in the experiment on K562 [9] it was 7%. Moreover, the Activity in the experiment on K562 [10] was found to be 39%; in the experiment with K562 [11], 37%; in the experiment with K562 [13] it was 9%; in the experiment with K562 [15], 52%; in the experiment on K562 [16], 54%; in the experiment with K562 [17] it was 46%. Besides, the Activity in the experiment with K562 [18] is 47%. Further, the IC50 stood at 9 µM in the experiment with K562 [1], 172 µM in experiment [4] and 8 µM in the experiment with HL-60 [2]. Besides, the AC50 in the experiment with HL-60 [12] stood at 16 µM; in the experiment with K562 [14] it was 33 µM.
Turning to `Oc1ccc(-c2cc(O)cc(O)c2)cc1`, the 50% inhibitory concentration (IC50) in the experiment on K562 [1] and in the experiment with HL-60 [2] was more than 80 µM throughout. The AC50 with HL-60 [12] and in the experiment with K562 [14] (read-out: AC50) was more than 80 µM throughout.
Regarding `O=C1C[C@H](c2ccc(-c3ccc(CO)cc3)cc2)C2(C(=O)c3ccccc3C2=O)[C@H](c2ccccc2)C1`, the Activity in the experiment on K562 [3] was 4.3%; in the experiment with K562 [5] it was 20%; in the experiment with K562 [6], 6%; in the experiment with K562 [7], 34%; in the experiment with K562 [8] it was 19%; in the experiment with K562 [9], 4%. The Activity in the experiment with K562 [10] is given as 48%; in the experiment on K562 [11], 48%; in the experiment with K562 [13], 22%; in the experiment with K562 [15], 30%; in the experiment on K562 [16], 32%; in the experiment on K562 [17], 47%. The Activity with K562 [18] came out at 11%. Moreover, the figures for the 50% inhibitory concentration (IC50) (in the experiment on K562 [1]; in [4] (read-out: IC50); in the experiment on HL-60 [2]) were 14 µM, 286 µM and 6 µM, respectively. Also, the result in the experiment with HL-60 [19] and in the experiment on HL-60 [20] was Active. Also, the half-maximal activity concentration (AC50) was 12 µM in the experiment with HL-60 [12] (read-out: AC50) and 80 µM in the experiment with K562 [14]. The outcome with K562 [21] and with K562 [22] was inactive.
For the molecule `CC1(C)OC(=O)C2(C(=O)O1)[C@@H](c1ccc(-c3ccc(CO)cc3)cc1)CC(=O)C[C@H]2c1ccccc1`, the 50% inhibitory concentration (IC50) in the experiment with K562 [1] turned out to be 38 µM; with HL-60 [2], 20 µM.
For `O=C1C[C@H](c2cnc[nH]2)C2(C(=O)c3ccccc3C2=O)[C@H](c2ccc(O)cc2)C1`, the concentration for half-maximal inhibition (IC50) in the experiment with K562 [1] worked out at 95 µM; in the experiment with HL-60 [2], 86 µM.
As for `O=C1C[C@H](c2ncc[nH]2)C2(C(=O)c3ccccc3C2=O)[C@H](c2ncc[nH]2)C1`, the concentration for half-maximal inhibition (IC50) with K562 [1] and with HL-60 [2] was more than 100 µM throughout.
On to `Oc1ccc(-c2ccc(-c3cc(O)cc(O)c3)cc2)cc1`, for which the midpoint of inhibition in the experiment with K562 [1], the IC50, lay at 20 µM. In addition, the AC50 in the experiment with K562 [14] turned out to be 75 µM.
